Hits are enriched below; roughly 1.3% of the tested compounds scored in any of these assays.
MLL AF4-AF9 inh: inhibitors of AF4 peptide binding to AF9, primary screen, biochemical, AlphaScreen, biotin-AF4 peptide, FLAG-AF9, single point; Protein AF-9 (Homo sapiens), P42568; inhibition, % at 10 µM; 350,000 tested, 0.47% active;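 active = every replicate reaching a set inhibition limit, whatever the replicate mean, cut at about 25% in these data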;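 note: 0% = plate neutral control median and 100% = total signal loss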
Target sequence (P42568 whole entry, looked up): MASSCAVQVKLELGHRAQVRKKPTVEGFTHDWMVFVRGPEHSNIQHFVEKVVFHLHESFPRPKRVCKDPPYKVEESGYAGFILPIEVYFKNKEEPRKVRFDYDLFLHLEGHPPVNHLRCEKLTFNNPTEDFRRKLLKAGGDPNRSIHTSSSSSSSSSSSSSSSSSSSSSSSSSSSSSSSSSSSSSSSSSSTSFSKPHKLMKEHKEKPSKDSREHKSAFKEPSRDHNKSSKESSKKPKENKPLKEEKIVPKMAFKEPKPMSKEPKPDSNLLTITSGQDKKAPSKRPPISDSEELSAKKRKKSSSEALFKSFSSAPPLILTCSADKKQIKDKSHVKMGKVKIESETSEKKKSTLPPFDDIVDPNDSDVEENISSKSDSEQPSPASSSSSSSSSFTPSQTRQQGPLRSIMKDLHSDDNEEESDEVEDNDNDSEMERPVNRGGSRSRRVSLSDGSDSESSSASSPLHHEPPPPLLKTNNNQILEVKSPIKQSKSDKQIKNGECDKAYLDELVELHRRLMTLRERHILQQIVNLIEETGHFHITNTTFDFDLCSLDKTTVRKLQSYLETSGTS
GSIS activator: GLuc luminescence reporter in INS-1E cells, primary screen for activators of glucose-dependent secretion of insulin; AID 743287, 2014; INS-1E GLuc reporter insulin secretion, 2-3 h; activation, % at 16.6 µM; 370,000 tested, 0.61% active;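 active = lowest replicate activation of at least 40%, so every replicate reaches that level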;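 note: 0% = median of neutral control wells and 100% = median of IBMX positive control wells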
RAD52 anneal inh: RAD52 DNA annealing inhibitors, primary screen, biochemical, FRET, single point, set 2. DNA repair protein RAD52 homolog (Homo sapiens), P43351. recombinant RAD52 DNA annealing, FRET fluorescence. 360,000 tested, 0.46% active. inhibition, % at 18.7 µM;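 active = every replicate showing at least 50% inhibition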
RAD54 branch: inhibitors of human RAD54 branch migration, primary screen, biochemical, fluorescence, single point; inhibition, % at 10.4 µM; RAD54 Holliday junction branch migration, FAM/BHQ fluorescence; DNA repair and recombination protein RAD54-like (Homo sapiens), Q92698; 360,000 tested, 0.14% active;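 active = mean normalized replicate activity at least 40 and at least half of replicates scoring 40 or more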;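 note: 0% = median of neutral control wells and 100% = median of positive control wells; inhibitors cause a drop in the FAM fluorescence signal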
S100A4 MyoIIA: inhibitors of S100A4-myosin IIA peptide binding, primary screen, biochemical, fluorescence polarization, TAMRA-MyoIIA peptide | Protein S100-A4 (Homo sapiens), P26447 | inhibition, % at 10.7 µM | 360,000 tested, 0.14% active | AID 652163, 2013;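 active = mean inhibition of at least 70% across replicates, with every replicate also reaching that level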
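Test system: S100A4 monomer protein. Medium: HEPES buffer with Ca2+, pH 7.2. Reagent: fluorescent myosin IIA peptide, 5 nM. Compound dosing: single-point compound testing. Timing: 5 min between mix addition and reading. Benchmarks: DMSO neutral and TFP positive wells.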
Numbers without * were called inactive; i = inactive; ? = inconclusive; / = no result given; + = active, no number; ! = not active in a repeat.

SMILES	MLL AF4-AF9 inh	GSIS activator	RAD52 anneal inh	RAD54 branch	S100A4 MyoIIA
COc1ccccc1-c1nc2cc3ccccc3cc2nc1-c1ccccc1	26.0*	-9.1	-13.4	/	-3.5
COc1ccc(CN(C)C[C@@H]2OCCCC[C@@H](C)Oc3ccc(NS(=O)(=O)c4ccc(Cl)cc4)cc3C(=O)N([C@@H](C)CO)C[C@@H]2C)cc1	1.1	-21.5	55.6*	-8.8	-27.2
Cc1ccc(S(=O)(=O)N(C)C[C@@H]2Oc3ccc(NS(=O)(=O)c4ccc(Cl)cc4)cc3CC(=O)N([C@@H](C)CO)C[C@H]2C)cc1	-0.8	-1.4	5.9	0.6	2.3
Cc1ccccc1-c1ccc(C2[C@@H]3CN(C(=O)Nc4ccc(F)cc4)C[C@H]2N3)cc1 (some centres undefined)	/	-6.3	/	/	/
OCCN1CCN(CC/C=C2/c3ccccc3CSc3ccccc32)CC1	11.8	-32.4	17.7	-5.6	2.6
CO[C@@H](CN(C)Cc1ccc2c(c1)OCO2)[C@@H](C)CN(C(=O)c1ccccc1)[C@H](C)CO	-0.3	6.7	-10.9	8.4	3.1
CCCc1nc2sc3c(SCC(=O)NCc4ccco4)ncnc3c2c2c1CCC2	/	61.1*	/	-20.6	/
CN=c1scc(-c2ccco2)n1/N=C/c1ccc(O)c(O)c1	25.5*	17.8	-12.3	/	-1.6
C/C=C/c1ccc([C@H]2[C@@H](CO)N(C(=O)CN(C)C)C23CN(C(=O)C2CCC2)C3)cc1	5.2	-4.3	4.3	/	-25.4
Cc1ccccc1-c1ccc(C2[C@@H]3CN(C(=O)Nc4cccc(F)c4)C[C@H]2N3)cc1 (some centres undefined)	4.1	93.2*!	72.2*!	/	-1.1
C/C(=N\NC(=O)c1cccc(Br)c1)c1ccc(Br)cc1	/	56.3*	/	9.6	/
CC(=O)Nc1sc(C)c(C)c1C(=O)OCC(=O)Nc1cc(S(C)(=O)=O)ccc1Cl	-4.3	55.7*	-35.4	-14.6	1.9
CCOC(=O)Cc1cc(=O)n2[nH]c(-c3ccc(C)cc3)cc2n1	/	64.8*	/	-2.3	/
O=C(c1cccc(F)c1)N1CC(=O)N2[C@H](C1)[C@@H](c1ccc(-c3ccccc3F)cc1)[C@@H]2CO	1.7	-2.6	18.6	/	-0.8
N#CCCn1cc(/C=C(\C#N)c2nc3ccccc3s2)c(-c2ccc(F)cc2)n1	/	50.1*	/	-1.0	/
C=C1SC(=Nc2c(C)cccc2Cl)N(C(=O)c2sc3ccccc3c2Cl)C12CCCCC2	2.3	134.5*	-0.5	10.1	0.0
Cc1ccc(-n2ncc3c(=O)n(CC(=O)Nc4cccc(Cl)c4)cnc32)cc1C	/	257.3*	/	-5.7	/
CCOc1ccc(-n2nnnc2SCC(=O)Nc2cccc(O)c2)cc1	27.5*	-6.6	4.3	-6.9	-0.4
OC[C@H]1[C@H](c2ccc(C#CC3CCCC3)cc2)[C@H]2CN(CCC(F)(F)F)CCCCN21	11.0	33.5	13.2	12.7	9.8
COc1ccc(CCn2ccc(O)c(Cc3c(F)cccc3Cl)c2=O)cc1OC	0.4	42.7*	-6.1	/	-10.7
Cc1ccc(O)c(C2=NOC(O)(C(F)(F)F)C2)c1 (centres undefined)	/	52.1*	/	1.4	/
COc1ccc(N2CCN(C(=O)C(=O)c3c(C)n(C)c4ccccc34)CC2)cc1	0.4	11.0	-9.9	-5.6	-16.4
CC1(C)c2ccccc2N2CC(=O)N(CC(N)=O)C21C (centres undefined)	-0.2	/	/	-39.2	118.4*
Cc1c2c(cc3c1[nH]c1ccccc13)C=NCC2	0.3	12.7	8.9	58.4*	-24.9
Cc1noc(C)c1NC(=O)N(C)C[C@@H]1Oc2cc(C#CCC3CCCC3)ccc2S(=O)(=O)N([C@@H](C)CO)C[C@@H]1C	28.7*	-14.8	21.1	-2.0	-6.3
SMILES	MLL AF4-AF9 inh	GSIS activator	RAD52 anneal inh	RAD54 branch	S100A4 MyoIIA
CCC(=O)Nc1ccc2c(c1)C(=O)N(C)C[C@@H](OC)[C@H](C)CN(C(=O)c1ccccn1)[C@H](C)CO2	?	10.5	-15.2	4.3	1.1
COc1ccccc1-c1cccc(-c2nc(C(=O)N3CCCCC3)cc3c2[C@H](CCO)N([S@@](=O)C(C)(C)C)C3)c1	3.5	-24.0	-27.5	1.2	-44.4
CCNc1nc(NCC)n2c(SCC(=O)N(CC)C3CCCCC3)nnc2n1	/	73.7*	/	/	/
C/C(Cn1ncc(N2CCOCC2)c(Cl)c1=O)=N\O	-0.5	0.6	-11.5	1.5	0.7
CCOc1ccc(C(=O)NCC(=O)OCCN2C(=O)c3ccccc3C2=O)cc1OCC	-1.3	57.0*	3.6	8.9	-0.8
CC#CC(=O)NC1CCCN(C2Cc3ccccc3C2)C1 (centres undefined)	0.9	-6.9	0.6	-7.0	-1.5
COc1ccc2c3c([nH]c2c1)[C@H](CO)N(S(C)(=O)=O)CC31CCN(Cc2cccc(F)c2)CC1	36.4*	-9.1	/	/	/
C[C@@H]1CN([C@H](C)CO)C(=O)c2cc(N(C)C)ccc2O[C@@H](C)CCCCO[C@@H]1CN(C)C(=O)Nc1ccccc1	0.2	-6.9	8.2	0.3	5.8
O=c1cc(Cl)[nH]c(=O)n1Cc1ccccc1	-0.8	47.5*	-9.8	8.7	-1.2
CCS(=O)(=O)Nc1ccc2c(c1)C(=O)N(C)C[C@@H](OC)[C@@H](C)CN(C(C)=O)[C@H](C)CO2	1.7	8.3	9.9	-1.7	98.1*
O=C(Nc1ccc(F)cc1)N1[C@@H]2CNC[C@H]1C2c1ccc(-c2ccc(F)cc2)cc1 (some centres undefined)	2.8	-23.3	51.4*	/	-70.2
COc1cccc(CN2CC3(C2)[C@H](c2ccccc2)[C@@H](CO)N3Cc2ccccc2OC)c1	/	-4.1	/	/	/
COc1cccc(-c2ccc3c(c2)[C@@H]2[C@@H](CCN2C(=O)C2CCCCC2)[C@H](CO)N3)c1	36.1*	-29.5	-13.4	/	-17.9
O=C(Nc1ccc2c(c1)OCO2)N1[C@@H]2CNC[C@H]1C2c1ccc(/C=C/c2ccccc2)cc1 (some centres undefined)	10.2	-12.8	60.5*	/	-12.0

Bioassay records: PubChem BioAssay, Broad Institute
